Compound activity from PubChem BioAssay.
TRPC4 PAM = positive allosteric modulators of TRPC4, primary screen, cell-based, mouse TRPC4beta, HEK293 mu-opioid, Fluo-4 calcium. DAMGO EC20, Fluo-4 Ca2+ flux; hits give high values. 310,000 tested, 0.42% active. AID 2227, 2009. B-score at 10 µM;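 active = B-score of calcium response area above 5 SD of library B-scores, with initial fluorescence ratio within 5 SD of library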;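 note: B-score of integrated fluorescence ratio over time as area under calcium response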
Kir21 block = inhibitors of mouse Kir2.1 inward-rectifier potassium channel; Inward rectifier potassium channel 2 (Mus musculus), P35561; 310,000 tested, 0.85% active; HEK293-Kir2.1, FluxOR thallium flux fluorescence; hits give low values; B-score at 10 µM;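 active = fluorescence ratio B-score at or below minus 3 SD of library scores, with starting-brightness B-score within 2 SD, cut at about -4.2 in these data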;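 note: channel flux triggered by added potassium and thallium sulfate stimulus; B-score of peak minus minimum fluorescence over baseline after thallium stimulus; more negative B-score means stronger Kir2.1 block with less thallium influx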
Target sequence (P35561 whole entry, looked up): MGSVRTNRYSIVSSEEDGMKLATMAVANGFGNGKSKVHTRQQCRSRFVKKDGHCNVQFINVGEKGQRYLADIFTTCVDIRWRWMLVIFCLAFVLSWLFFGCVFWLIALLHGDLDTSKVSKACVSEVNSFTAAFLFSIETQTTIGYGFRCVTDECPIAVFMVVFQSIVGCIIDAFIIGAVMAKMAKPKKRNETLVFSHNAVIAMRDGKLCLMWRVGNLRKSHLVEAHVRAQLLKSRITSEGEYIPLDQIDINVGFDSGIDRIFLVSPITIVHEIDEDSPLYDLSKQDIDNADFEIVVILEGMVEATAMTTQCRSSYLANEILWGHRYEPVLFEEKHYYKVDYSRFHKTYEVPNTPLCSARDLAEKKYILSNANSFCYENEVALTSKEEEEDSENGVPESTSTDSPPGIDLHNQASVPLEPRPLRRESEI
TRPC4 act = activators of mouse TRPC4 channel, primary screen, Fluo4 calcium, HEK293 TRPC4beta/mu-opioid cells; Short transient receptor potential channel 4 (Mus musculus), Q9QUQ5; Fluo4 calcium fluorescence; hits give high values; B-score at 10 µM; 310,000 tested, 0.49% active;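 active = B-score above 5 SD of library B-scores, and initial fluorescence ratio not above library mean plus 5 SD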;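 note: positive B-score marks a calcium rise read as TRPC4 activation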
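Technique: kinetic Fluo4 calcium fluorescence; Test system: TRPC4beta and mu-opioid receptor HEK293 stable cells; Measure: B-scored integrated calcium fluorescence ratio; Benchmarks: low control buffer alone, high control maximal DAMGO; Schedule: 45 min room-temperature Fluo4 loading, 110 s read.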
TRPC6 act = mouse TRPC6 channel activators, primary screen, cell-based, HEK293, membrane potential dye; HEK293-TRPC6 membrane potential dye fluorescence; hits give high values; B-score at 10 µM; Short transient receptor potential channel 6 (Mus musculus), Q61143; 310,000 tested, 0.13% active; AID 2550, 2010;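 active = B-score of the integrated fluorescence ratio above library mean plus 3 SD, and starting fluorescence ratio within library mean plus 5 SD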;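 note: higher score means more depolarization so channel activation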
TRPC4 inh = inhibitors of mouse TRPC4 channel, primary screen, Fluo4 calcium, HEK293 TRPC4beta/mu-opioid cells | DAMGO-evoked Fluo4 calcium flux; hits give low values | 300,000 tested, 0.39% active | B-score at 10 µM;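 active = B-score over 3 SD under the library average, no early fluorescence shift, positive overall ratio signal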
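Material: HEK293 cells with stable TRPC4beta plus mu-opioid receptor expression / Probe or stimulus: DAMGO in two steps, submaximal then maximal / Compound: single concentration per test compound / Technique: kinetic Fluo4 fluorescence imaging of calcium influx / Read-out: per-well B score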
TRPC6 inhibitor = mouse TRPC6 channel inhibitors, primary screen, cell-based, HEK293, membrane potential dye; Short transient receptor potential channel 6 (Mus musculus), Q61143; ACh-evoked depolarization; hits give low values; B-score at 10 µM; 310,000 tested, 1.1% active; AID 2553, 2010;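 active = B-score under library mean minus 3 SD, initial fluorescence not abnormally high, positive integrated signal ratio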;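 note: B-score derived from integrated fluorescence ratio over the kinetic read; more negative B-score means stronger inhibition of depolarization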
* marks the source's active call; other numbers are inactive results; i = inactive. This is a sample that favours compounds with a hit; in the whole collection about 2.9% have one here.

SMILES	TRPC4 PAM	Kir21 block	TRPC4 act	TRPC6 act	TRPC4 inh	TRPC6 inhibitor
COc1cc(S(=O)(=O)N2CCN(Cc3ccccc3)CC2)ccc1Br	10*	-1.9	i	i	i	i
CCCCN(CC)CCNC(=O)C1CCCN(S(=O)(=O)c2cccc3nsnc23)C1 (stereo not given)	i	-0.08	73*	i	i	i
Cc1ccc(NC(=O)CCNC(=O)c2ccc(Cl)cc2)cc1C	i	-0.42	i	i	i	i
Cc1cc(OCc2cc(C(=O)N(C)CC3CCOCC3)no2)cc(C)c1Cl	i	-5.1*	i	i	i	i
Fc1ccc(NC(=S)Nc2ccc(F)c(Cl)c2)cc1Cl	i	-5.4*	i	i	i	i
CSc1ccc(CN2CCC(Oc3ccc(C(=O)N4CCCC4)cc3)CC2)cc1	i	-4.4*	i	i	i	i
COCCCn1c(=O)c2sccc2n(Cc2cc(C(=O)OC)ccc2OC)c1=O	i	0.05	i	i	i	i
CN(C)C(CNC(=O)c1cc2ccccc2oc1=O)c1ccccc1 (stereo not given)	i	-1.4	87*	i	-6*	i
COCCNC(=O)C(=O)NCC1OCCN1S(=O)(=O)c1cc(F)ccc1F (stereo not given)	i	-0.84	i	i	i	i
CC(CC12CC3CC(CC(C3)C1)C2)NCc1ccccc1O (stereo not given)	i	-5*	i	i	i	i
O=C(CCl)Nc1ccc(N2CCCCCC2)cc1	i	-0.06	i	i	i	i
Cc1ccc(-c2nnc3ccc(SCC(=O)Nc4cc(C)on4)nn23)cc1	i	-0.06	i	i	i	i
COc1ccc(C)cc1NC(=O)C1CCCN(S(=O)(=O)c2cccc3cccnc23)C1 (stereo not given)	i	2.9	i	i	i	i
COCCCNCCCCOc1ccc(Br)cc1Cl	i	-6.8*	i	i	i	i
Cc1cc(S(=O)(=O)N2CCN=C2c2ccccc2)ccc1F	i	-4.7*	i	i	i	i
Cc1ccc(CSCCNS(=O)(=O)c2ccc(C)cc2)cc1	i	-5.5*	i	i	i	i
c1ccc(CNc2nc(-c3cccs3)nc3ccccc23)nc1	i	-0.14	i	i	-6*	i
Cc1cc(NS(=O)(=O)c2ccccc2)c(C)c(Cl)c1O	i	-5.8*	i	i	i	i
CC(=O)c1cccc(Nc2nc(-c3ccccc3)nc3ccccc23)c1	i	0.58	i	i	i	i
C/C(N)=C(/C#N)C(=O)COC(=O)c1ccccc1C(=O)c1ccc(C)cc1	i	-5.1*	i	i	i	i
CCOc1c(Cl)cc(C(=O)Nc2cccc(C(=O)O)c2)cc1Cl	i	0.1	i	i	i	i
CCN(Cc1ccccc1)S(=O)(=O)c1ccc(C(=O)N(CCCN(C)C)c2nc3c(F)cccc3s2)cc1	i	1.6	112*	i	i	i
CCN1CCN(c2ccc(S(=O)(=O)N3CCOCC3)cc2NC(=O)c2ccccc2OC(F)F)CC1	i	-0.06	131*	i	i	i
Cc1ccc(C)c(S(=O)(=O)N2CCN(C(=O)c3cncc(Br)c3)CC2)c1	i	0.7	i	i	i	i
CC(C)OCCCNC1=C(Cl)C(=O)c2ccccc2C1=O	i	-0.37	i	i	i	i
SMILES	TRPC4 PAM	Kir21 block	TRPC4 act	TRPC6 act	TRPC4 inh	TRPC6 inhibitor
Clc1ccccc1OCCCCN1CCNCC1	12*	0.84	i	i	i	i
Cc1c(-c2ccccc2)nc2ccccc2c1C(=O)Nc1ccncc1	i	0.2	i	i	i	i
CCOC(=O)C1=C(C)N=C2SC(C(=O)OC)=CC(=O)N2C1c1ccc(OC)cc1 (stereo not given)	i	-5.7*	i	i	i	i
NC(=O)c1ccccc1NC(=O)c1ccccc1Cl	i	1.2	i	i	i	i
N#Cc1ccc(-c2nc3cc(Cl)ccc3c(=O)n2O)cc1	i	-0.9	i	i	i	i
Cc1cc(S(=O)(=O)N2CCC(N3CCCCC3)CC2)ccc1-n1cnnn1	33*	0	i	i	i	i
Cc1ccc(SCC(=O)NNC(=O)c2ccccc2)cc1C	i	2.3	i	i	i	i
CN1CCCC1CCNC1C2CC3CC(C2)CC1C3 (stereo not given)	i	-4.7*	i	i	i	i
Cc1ccc(-n2cccn2)c(CN2CCCC(C(=O)c3sccc3C)C2)c1 (stereo not given)	i	-4.5*	i	i	i	i
O=C(O)c1cnc(-c2ccccc2)nc1Sc1ccc(Cl)cc1Cl	i	1.6	i	i	-6*	i
O=C(NC1CCCCC1)C(c1ccccc1)N(Cc1ccco1)C(=O)c1csnn1 (stereo not given)	i	-0.03	i	i	i	i
CC(C)(C)c1ccccc1NC(=O)NC1CCN(Cc2c(F)cccc2Cl)CC1	i	0.36	116*	i	i	i
CC(=O)c1cccc(NC(=O)c2nc(-c3ccccc3)oc2C)c1	i	-1.7	i	i	i	i
COc1cc(OC)cc(C(=O)NC(=S)Nc2nnn(C)n2)c1	i	1.1	i	i	i	i
Cc1ccc(CNC(=O)c2ccc(Cn3nc(C)c(Cl)c3C)o2)cc1	i	-9*	i	i	i	i
CCCCCCC(=O)Nc1c2c(nc3ccccc13)N(C)CC2	i	-0.08	i	i	i	i
CCCn1ncc(CN2CCN(Cc3ccsc3)C(CCO)C2)c1C (stereo not given)	i	0.09	i	i	i	i
c1ccc(-c2nc(NCC3CCCO3)c3ccccc3n2)nc1 (stereo not given)	i	1.1	i	i	i	i
CN(C)S(=O)(=O)c1ccc(NC(=O)CCNC(=O)c2ccco2)cc1	i	0.11	i	i	i	i
